Results as given in ChEMBL document CHEMBL4311977, “Design and synthesis of parthenolide and 5-fluorouracil conjugates as potential anticancer agents against drug resistant hepatocellular carcinoma” (Eur J Med Chem, 2019).
Active and inactive are the calls of the source. The rule behind the calls is not given here.

Experiments:
Bel7402/5-FU [1] = test: Induction of apoptosis in human Bel7402/5-FU cells assessed as increase in cytochrome C level at 0.5 to 5 uM incubated for 24 hrs by Western blot analysis; type: functional, cell-based
Method in brief: (§1)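 Bel-7402/5-FU cells were seeded at 5 × 10⁵ per well and left 12 h, then treated with four concentrations (0.5, 1, 2, 5) for 24 h. Cells were PBS-washed and lysed in RIPA on ice for 30 min, then denatured at 100 °C for 5 min. Lysates went through SDS-PAGE and PVDF transfer, 5% milk blocking for 1 h at room temperature, primary antibodies, and HRP secondary for 2 h at room temperature.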

Bel7402/5-FU [2] = test: Induction of apoptosis in human Bel7402/5-FU assessed as early apoptotic cells at 5 uM incubated for 48 hrs by annexinV-FITC/propidium iodide staining based flow cytometry (reference value: 20.1 %)
Bel7402/5-FU [3] = test: Down regulation of Pgp expression in human Bel7402/5-FU cells at 0.5 uM incubated for 24 hrs by flow cytometry
Bel7402/5-FU [4] = test: Induction of apoptosis in human Bel7402/5-FU assessed as early apoptotic cells at 2.5 uM incubated for 48 hrs by annexinV-FITC/propidium iodide staining based flow cytometry (reference value: 20.1 to 20.3 %)
Bel7402/5-FU [5] = test: Antiproliferative activity against human Bel7402/5-FU incubated for 72 hrs by MTT assay; type: functional, cell-based
Method in brief: (§2)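 Bel-7402 and its 5-FU-resistant subline were kept in RPMI-1640 with 10% FBS and 1% penicillin/streptomycin at 37 °C under 5% CO2. Cells were seeded at 5000 per well and left for 12 h, then exposed to a concentration series for 72 h. MTT stock (5 mg/mL) was added for 4 h and the product dissolved in DMSO. OD was read at 570 nm and IC50 obtained by curve fitting.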

Bel7402/5-FU [6] = test: Induction of apoptosis in human Bel7402/5-FU assessed as late apoptotic cells at 2.5 uM incubated for 48 hrs by annexinV-FITC/propidium iodide staining based flow cytometry (reference value: 0.268 to 0.945 %)
Bel7402/5-FU [7] = test: Down regulation of MDR1 expression in human Bel7402/5-FU cells incubated for 24 hrs by western blot analysis; type: functional, cell-based; method in brief: as §1
Bel7402/5-FU [8] = test: Induction of apoptosis in human Bel7402/5-FU assessed as late apoptotic cells at 1 uM incubated for 48 hrs by annexinV-FITC/propidium iodide staining based flow cytometry (reference value: 0.268 to 0.945 %)
Bel7402/5-FU [9] = test: Potency index, ratio of parthenolide IC50 to compound IC50 for antiproliferative activity against human Bel7402/5-FU cells; type: functional
Bel7402/5-FU [10] = test: Down regulation of ABCC1 expression in human Bel7402/5-FU cells incubated for 24 hrs by western blot analysis; type: functional, cell-based; method in brief: as §1
Bel7402/5-FU [11] = test: Induction of apoptosis in human Bel7402/5-FU assessed as early apoptotic cells at 1 uM incubated for 48 hrs by annexinV-FITC/propidium iodide staining based flow cytometry (reference value: 20.1 to 20.3 %)
Bel7402/5-FU [12] = test: Induction of apoptosis in human Bel7402/5-FU assessed as apoptotic cells at 2.5 uM incubated for 48 hrs by annexinV-FITC/propidium iodide staining based flow cytometry (reference value: 3.37 +/- 0.47 %)
Bel7402/5-FU [13] = test: Down regulation of ABCG2 expression in human Bel7402/5-FU cells incubated for 24 hrs by western blot analysis; type: functional, cell-based; method in brief: as §1
NIH3T3 = test: Cytotoxicity against mouse 3T3 cells; type: cell-based
Bel7402/5-FU [14] = test: Induction of apoptosis in human Bel7402/5-FU assessed as viable cells at 2.5 uM incubated for 48 hrs by annexinV-FITC/propidium iodide staining based flow cytometry (reference value: 96.9 to 97.1 %)
Bel7402/5-FU [15] = test: Induction of apoptosis in human Bel7402/5-FU cells assessed as downregulation of Bcl-2 expression at 0.5 to 5 uM incubated for 24 hrs by Western blot analysis; type: functional, cell-based; method in brief: as §1
Bel7402/5-FU [16] = test: Induction of apoptosis in human Bel7402/5-FU cells assessed as activation of caspase-3 at 0.5 to 5 uM incubated for 24 hrs by Western blot analysis; type: functional, cell-based; method in brief: as §1
Bel-7402 = test: Antiproliferative activity against human Bel7402 incubated for 72 hrs by MTT assay; type: functional, cell-based; conditions: Bel-7402, 72 h; method in brief: as §2
Bel7402/5-FU [17] = test: Induction of apoptosis in human Bel7402/5-FU assessed as apoptotic cells at 1 uM incubated for 48 hrs by annexinV-FITC/propidium iodide staining based flow cytometry (reference value: 3.37 +/- 0.47 %)
Bel7402/5-FU [18] = test: Increase in ADR intracellular accumulation in human Bel7402/5-FU cells preincubated for 24 hrs followed by adriamycin addition measured after 1 hr by flow cytometry
Bel7402/5-FU [19] = test: Induction of apoptosis in human Bel7402/5-FU cells assessed as activation of caspase-9 at 0.5 to 5 uM incubated for 24 hrs by Western blot analysis; type: functional, cell-based; method in brief: as §1
Bel7402/5-FU [20] = test: Induction of apoptosis in human Bel7402/5-FU assessed as viable cells at 1 uM incubated for 48 hrs by annexinV-FITC/propidium iodide staining based flow cytometry (reference value: 96.9 to 97.1 %)
[21] = Therapeutic index, ratio of IC50 for mouse 3T3 cells to IC50 for human Bel7402 cells; type: toxicity; conditions: mouse 3T3 cells versus human Bel7402 cells, read-out: TI
Bel7402/5-FU [22] = test: Induction of apoptosis in human Bel7402/5-FU assessed as apoptotic cells at 5 uM incubated for 48 hrs by annexinV-FITC/propidium iodide staining based flow cytometry (reference value: 3.37 +/- 0.47 %)
Bel7402/5-FU [23] = test: Induction of apoptosis in human Bel7402/5-FU assessed as necrotic cells at 1 uM incubated for 48 hrs by annexinV-FITC/propidium iodide staining based flow cytometry (reference value: 0.024 to 0.157 %)
Bel7402/5-FU [24] = test: Induction of apoptosis in human Bel7402/5-FU assessed as necrotic cells at 5 uM incubated for 48 hrs by annexinV-FITC/propidium iodide staining based flow cytometry (reference value: 0.157 %)

Q: With C=C1C(=O)O[C@H]2[C@H]1CC/C(COC(=O)Cn1cc(F)c(=O)n(Cc3ccc(C(F)(F)F)cc3)c1=O)=C\CC[C@@]1(C)O[C@@H]21 as the compound, how does the Activity (Bel7402/5-FU [1]) read?
A: Its Activity is “Active”.

Q: And the Activity (Bel7402/5-FU [2])?
A: The Activity was 18.1 - 82.7%.

Q: What about the Activity (Bel7402/5-FU [3]) of the same compound?
A: The Activity was “Active”.

Q: And the Activity (Bel7402/5-FU [4])?
A: Its Activity is 7.75%.

Q: What about the IC50 (Bel7402/5-FU [5]) of the same compound?
A: The IC50 was 2250 nM.

Q: And the Activity (Bel7402/5-FU [6])?
A: Its Activity is 4.86%.

Q: And the Activity (Bel7402/5-FU [7])?
A: Its Activity is “Dose-dependent effect”.

Q: What about the Activity (Bel7402/5-FU [8]) of the same compound?
A: The Activity was 0.909%.

Q: And the “Ratio IC50” value (Bel7402/5-FU [9])?
A: The value was 5.8.

Q: What about the Activity (Bel7402/5-FU [10]) of the same compound?
A: The Activity was “Dose-dependent effect”.

Q: What about the Activity (Bel7402/5-FU [11]) of the same compound?
A: The Activity was 3.5%.

Q: And the Activity (Bel7402/5-FU [12])?
A: The Activity was 14.43%.

Q: And the Activity (Bel7402/5-FU [13])?
A: The Activity was “Dose-dependent effect”.

Q: What about the IC50 (NIH3T3) of the same compound?
A: The IC50 was 5200 nM.

Q: What about the viability at 2.5 µM (Bel7402/5-FU [14]) of the same compound?
A: Its viability at 2.5 µM is 85.6%.

Q: And the Activity (Bel7402/5-FU [15])?
A: Its Activity is “Active”.

Q: What about the Activity (Bel7402/5-FU [16]) of the same compound?
A: The Activity was “Active”.

Q: What about the IC50 (Bel-7402) of the same compound?
A: Its IC50 is 2250 nM.

Q: And the Activity (Bel7402/5-FU [17])?
A: The Activity was 4.9%.

Q: What about the Activity (Bel7402/5-FU [18]) of the same compound?
A: Its Activity is “Dose-dependent effect”.

Q: And the Activity (Bel7402/5-FU [19])?
A: Its Activity is “Active”.

Q: What about the viability at 1 µM (Bel7402/5-FU [20]) of the same compound?
A: The viability at 1 µM was 94.3%.

Q: What about the selectivity ratio [21] of the same compound?
A: The selectivity ratio was 2.3.

Q: And the Activity (Bel7402/5-FU [22])?
A: Its Activity is 77.97%.

Q: What about the Activity (Bel7402/5-FU [23]) of the same compound?
A: Its Activity is 1.9%.

Q: And the Activity (Bel7402/5-FU [24])?
A: The Activity was 1.49 - 1.75%.
